Test results: PubChem BioAssay AID652011 (Sanford-Burnham Center for Chemical Genomics, 2013)
Values joined by “and” are separate entries in the source; they are usually repeats but may differ in a detail not shown here. Equal values may be shown once.

What follows are compounds tested against Endothelial PAS domain-containing protein 1 (Homo sapiens) (UniProt Q99814) (assay: HIF reporter inhibition across pancreatic and renal lines – cell-based, luminescence, MIAPaCa-2, 786-0, panel, SAR follow-up (AID 652011)). Conditions: MIAPaCa-2/PANC HIF reporter, luciferase luminescence, desferoxamine, overnight, HIF2a PANC, run 2; at 99 µM (top of the series).
Sequence of Endothelial PAS domain-containing protein 1 (Homo sapiens) (Q99814 whole entry, looked up, the tested form may be a part): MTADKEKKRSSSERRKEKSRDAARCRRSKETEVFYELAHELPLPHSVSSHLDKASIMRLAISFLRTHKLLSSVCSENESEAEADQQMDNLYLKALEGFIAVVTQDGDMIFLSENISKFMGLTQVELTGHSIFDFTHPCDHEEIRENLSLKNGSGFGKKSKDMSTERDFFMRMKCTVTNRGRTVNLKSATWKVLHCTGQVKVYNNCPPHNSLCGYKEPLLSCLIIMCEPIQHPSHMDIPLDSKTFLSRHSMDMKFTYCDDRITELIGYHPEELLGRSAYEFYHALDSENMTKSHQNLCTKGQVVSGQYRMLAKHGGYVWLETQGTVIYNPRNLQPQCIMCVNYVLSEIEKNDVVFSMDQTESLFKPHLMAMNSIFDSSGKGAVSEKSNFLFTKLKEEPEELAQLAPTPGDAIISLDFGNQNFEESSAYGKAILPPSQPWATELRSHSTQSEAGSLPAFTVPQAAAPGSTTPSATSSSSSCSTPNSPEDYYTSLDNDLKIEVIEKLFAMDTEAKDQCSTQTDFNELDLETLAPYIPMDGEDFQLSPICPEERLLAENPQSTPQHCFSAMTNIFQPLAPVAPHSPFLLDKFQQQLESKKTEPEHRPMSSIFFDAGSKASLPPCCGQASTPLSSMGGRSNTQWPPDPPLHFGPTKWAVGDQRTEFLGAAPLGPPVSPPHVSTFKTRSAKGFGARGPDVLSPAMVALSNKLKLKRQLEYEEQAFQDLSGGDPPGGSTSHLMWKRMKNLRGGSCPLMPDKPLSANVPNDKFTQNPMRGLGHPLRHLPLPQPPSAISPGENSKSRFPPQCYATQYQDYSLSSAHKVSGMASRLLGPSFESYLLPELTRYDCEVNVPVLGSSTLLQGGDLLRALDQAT
Procedure, shortened: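 Probe or stimulus: desferoxamine stimulus / Schedule: overnight compound incubation at 37 °C, 10 min reagent / Dosing: compounds from 10 mM and 0.3125 mM stocks, 1% DMSO final / Signal: luciferase luminescence with One-Glo reagent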
For CNC(=O)CCc1nc(-c2ccccc2)no1, the inhibition was -73.5% and 30.8%. With CCN(CC)C(=O)CCc1nc(-c2ccc(C(C)(C)C)cc2)no1 the inhibition was 76.8% and 78.5%. Compound O=C(O)CCc1nc(-c2ccccc2)no1 has an inhibition of 45.4%. CCc1ccc(-c2noc(CCC(=O)NC3CC3)n2)cc1 showed an inhibition of -46.2%. With CCC(C)NC(=O)CCc1nc(-c2ccc(C(C)(C)C)cc2)no1 (stereo unspecified) the inhibition was 52.2%. CCc1ccc(-c2noc(CCC(=O)NC(C)CC)n2)cc1 (stereo unspecified) was tested, and the inhibition was -30.6%. CC(C)(C)c1ccc(-c2noc(CCC(N)=O)n2)cc1 was tested, and the inhibition was 124% and 92.8%. With CC(C)(C)c1ccc(-c2noc(CCC(=O)NCc3ccco3)n2)cc1 the inhibition was 99.3% and 99%. Compound CCNC(=O)CCc1nc(-c2cccc(OC)c2)no1 has an inhibition of -12.7%. COc1ccccc1NC(=O)CCc1nc(-c2ccc(C(C)(C)C)cc2)no1 showed an inhibition of 123%. In the case of CC(C)NC(=O)CCc1nc(-c2ccc(C(C)(C)C)cc2)no1, the inhibition is reported as 64.9%. Compound COc1cccc(NC(=O)CCc2nc(-c3ccc(C(C)(C)C)cc3)no2)c1 has an inhibition of 131%. Compound CCCNC(=O)CCc1nc(-c2ccc(C(C)(C)C)cc2)no1 has an inhibition of 73%. CCCCc1ccc(-c2noc(CCC(=O)NC3CC3)n2)cc1 was tested, and the inhibition was 16%. CCNC(=O)CCc1nc(-c2ccccc2Cl)no1 gave an inhibition of 13.5%. For CCNC(=O)CCc1nc(-c2ccc(CC)cc2)no1, the inhibition was -47%. CNC(=O)CCc1nc(-c2ccc(OC)cc2)no1 gave an inhibition of -21.8%. In the case of CNC(=O)CCc1nc(-c2ccc(C)cc2)no1, the inhibition is reported as 76.6%. For CC(C)(C)c1ccc(-c2noc(CCC(=O)N3CCCCC3)n2)cc1, the inhibition was 106%. For CCOc1ccc(-c2noc(CCC(=O)O)n2)cc1, the inhibition was 109%. CC(C)c1ccc(-c2noc(CCC(=O)NC(C)(C)C)n2)cc1 gave an inhibition of 90%. CCCCc1ccc(-c2noc(CCC(=O)NC(C)CC)n2)cc1 (stereo unspecified) showed an inhibition of 37.9%. With CCCCc1ccc(-c2noc(CCC(=O)NC(C)(C)C)n2)cc1 the inhibition was 89%. For CC(C)(C)c1ccc(-c2noc(CCC(=O)NC3CCCC3)n2)cc1, the inhibition was 121%. CCC(C)NC(=O)CCc1nc(-c2ccc(C(C)C)cc2)no1 (stereo unspecified) gave an inhibition of 38.4%. In the case of CNC(=O)CCc1nc(-c2ccc(F)cc2)no1, the inhibition is reported as 8.8%. CCNC(=O)CCc1nc(-c2cccc(F)c2)no1 was tested, and the inhibition was -6.32%. CNC(=O)CCc1nc(-c2ccc(Cl)cc2)no1 was tested, and the inhibition was -17.8%. CC(C)(C)c1ccc(-c2noc(CCC(=O)NC3CC3)n2)cc1 showed an inhibition of 50%. CC(C)(C)c1ccc(-c2noc(CCC(=O)NC3CCCCC3)n2)cc1 gave an inhibition of 104%. CNC(=O)CCc1nc(-c2ccc(C(C)(C)C)cc2)no1 gave an inhibition of 47.3%.
